A selection: hits, their analogues and other compounds. The true share with any hit is near 1.5%.
H9c2 protect: cardioprotection against H2O2-induced cell death, primary screen, uHTS, H9c2 cells, ATPLite luminescence; H9c2 cardiomyocytes, H2O2 injury protection, 2 h; AID 588492, 2011; 360,000 tested, 0.63% active; protection from H2O2 cell death, % at 20 µM;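 active = compounds giving at least 50% protection of heart cells from peroxide-induced death in the single-dose screen, raw or plate-pattern-corrected value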;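 note: 0% = DMSO wells with peroxide and 100% = DMSO wells without peroxide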
TbMetRS inhib: T. brucei MetRS inhibitors, primary screen, biochemical, luminescence; purified T. brucei MetRS, ATP depletion, Kinase-Glo luminescence; inhibition, % at 11.9 µM; methionyl-tRNA synthetase (Trypanosoma brucei brucei); 360,000 tested, 0.4% active;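 active = inhibition above a per-plate cutoff of the control wells' mean inhibition plus 3 SD, cut at about 5.5% in these data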;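 note: 0% = DMSO wells median and 100% = median of wells with control inhibitor compound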
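Material: parasite MetRS enzyme / Replication: singlicate, one well per compound / Signal: luminescence of leftover ATP / Schedule: 2 h aminoacylation at 25 °C after 15 min preincubation / Medium: HEPES-MgCl2-KCl buffer plus DTT, spermine, BSA, pyrophosphatase / Doses: 11.9 µM single point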
Rin1 Abl inh: inhibitors of Rin1-Abl protein binding, primary screen, biochemical, TR-FRET | inhibition, % at 7.35 µM | 360,000 tested, 0.4% active; in the data active = inhibition above about 5%, passing the limit was not always enough
PKA-R2B act: activators of PKA-R2B holoenzyme, primary screen, biochemical, fluorescence polarization, Cy5-IP20, human; PKA-R2B holoenzyme dissociation; R2B truncated from residue 108, S112A mutant; 0% DMSO only, 100% 113 µM cGMP; cAMP-dependent protein kinase catalytic subunit beta (Homo sapiens) + cAMP-dependent …; activation, % at 11.4 µM; AID 504700, 2011; 340,000 tested, 0.079% active;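 active = activation above a cutoff set at the mean over all compounds plus 3 SD, cut at about 18% in these data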;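 note: higher means more holoenzyme dissociation and a rise in polarization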
Target sequence (P31323 whole entry, looked up, other chains not shown, the tested form may be a part): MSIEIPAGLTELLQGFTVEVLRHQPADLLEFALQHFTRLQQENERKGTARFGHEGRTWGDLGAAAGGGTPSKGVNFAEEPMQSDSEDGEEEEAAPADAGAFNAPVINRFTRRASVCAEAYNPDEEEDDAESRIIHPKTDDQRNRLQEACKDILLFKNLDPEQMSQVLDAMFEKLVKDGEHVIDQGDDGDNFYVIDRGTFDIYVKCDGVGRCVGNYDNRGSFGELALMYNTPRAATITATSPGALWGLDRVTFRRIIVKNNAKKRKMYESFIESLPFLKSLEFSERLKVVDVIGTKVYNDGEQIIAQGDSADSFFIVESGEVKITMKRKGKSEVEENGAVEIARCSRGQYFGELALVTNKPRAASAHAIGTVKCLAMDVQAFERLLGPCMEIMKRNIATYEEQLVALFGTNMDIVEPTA
PKA-R1A act: activators of PKA-R1A holoenzyme, primary screen, biochemical, fluorescence polarization, Cy5-IP20, bovine R1A, mouse PKAc; cAMP-dependent protein kinase type I-alpha regulatory subunit (Bos taurus) + …; PKA-R1A dissociation; scaled: DMSO 0%, 113 µM cGMP 100%; activation, % at 11.4 µM; 340,000 tested, 0.083% active; AID 504707, 2011;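 active = percent activation above the mean of all tested compounds plus 3 SD, cut at about 19% in these data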;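 note: higher means more PKAc released from R1A so a rise in polarization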
An asterisk follows results filed as active; · = not tested or not shown; ! = not active in a repeat.

SMILES | H9c2 protect | TbMetRS inhib | Rin1 Abl inh | PKA-R2B act | PKA-R1A act
OC(c1ccc(Cl)c(Cl)c1)c1ncc(-c2cccc(F)c2)[nH]1 (stereo unspecified) | -14 | 1 | -6 | · | ·
Cc1cc(=O)n2nc(N3CCCC(C(=O)N4CCOCC4)C3)sc2n1 (stereo unspecified) | -5 | -1 | 1 | -2 | -12
CCC1(CC)NC(=O)N(CC(=O)OCC(=O)Nc2ccccc2[N+](=O)[O-])C1=O | 70* | 0 | -2 | -1 | -5
COc1ccccc1/C=C\C(=O)NCC(=O)N/N=C/c1ccc(O)cc1O | 52* | 0 | -3 | 1 | -3
CCn1c(SCC(=O)N2CCN(c3ccccc3)CC2)nc2c(c1=O)SC(C)C2 (stereo unspecified) | 58* | 0 | -3 | -1 | 2
O=C(CCCSc1ccccc1)Nc1nc(-c2ccccn2)cs1 | 64* | 0 | -4 | -5 | 4
O=C(COC(=O)c1ccccc1NC(=O)c1ccccc1)c1cccc([N+](=O)[O-])c1 | 2 | 0 | 0 | -5 | -4
CC(=O)N/C(=C\c1ccccc1)C(=O)OCC(=O)NC1CCS(=O)(=O)C1 (stereo unspecified) | 1 | 0 | -3 | -10 | -1
CC(C)(C)OC(=O)C[C@@H]1C/C=C\C[C@@H](CC(=O)N(CCO)Cc2ccccc2)C(=O)NC[C@H](c2ccccc2)OC1=O | 92* | 0 | -3 | 6 | -8
Cc1cc(C)c(NC(=O)CC(=O)c2ccccc2)c(Cl)c1 | 3 | 0 | 0 | 5 | 6
N#Cc1c(NCCN)nc(NCc2ccccc2)c2c1CCN(Cc1ccccc1)C2 | 23 | 19* | 0 | 2 | -13
O=C(CCc1nc2ccccc2c(=O)[nH]1)Nc1ccc(F)cc1 | 62* | -1 | 4 | 1 | -1
COC(=O)c1ccccc1NCc1cc(=O)oc2cc(O)c(O)cc12 | 67* | 0 | 3 | 6 | -9
COc1ccccc1NC(=O)N1CCC(NC(=O)C2CCCCC2)CC1 | 0 | -1 | 3 | -13 | 6
CC(C)CCNC(=O)CCCn1c(=O)[nH]c2ccc(Br)cc2c1=O | -9 | 1 | 0 | 1 | -4
CCc1nc2ccc(C(=O)Nc3cc(-c4ccccc4)ccc3OC)cn2c1N(C)Cc1nccs1 | 75* | 0 | 2 | · | ·
CC(=O)Nc1cc(C)nn1-c1nc2ccccc2s1 | 52* | -1 | 1 | -2 | -4
O=c1cnn([C@@H]2O[C@H](CO)[C@@H](O)[C@H]2O)c(=O)[nH]1 | 5 | 0 | 1 | -7 | -9
CC(=O)c1sccc1NC(=O)c1ccccc1C(=O)O | -1 | -1 | -189 | -1 | -3
O=C(c1ccoc1)N1CCN(c2cc(-c3ccncc3)nc3cc(-c4cccc(Cl)c4)nn23)CC1 | 71* | -1 | -1 | 1 | 1
CCn1ncc(N(C)N)c(Cl)c1=O | 3 | 0 | 1 | -5 | 1
COc1ccc(CC(=O)Nc2cc(S(=O)(=O)N3CCCCC3)ccc2OC(C)C)cc1OC | 1 | 0 | 5 | -9 | -7
CCCCC(=O)NC(c1ccc(N(CC)CC)cc1)c1ccc2cccnc2c1O (stereo unspecified) | 52* | -1 | 3 | 4 | -9
COc1cc(NC(=O)c2ccccc2)c(OC)cc1NC(=O)CN1CCN(c2ccccn2)CC1 | 50* | -1 | 0 | -2 | -22
CCC(c1nnnn1CCOC)N1CCN(c2nc3ccccc3s2)CC1 (stereo unspecified) | -4 | 1 | 2 | 0 | 8
SMILES | H9c2 protect | TbMetRS inhib | Rin1 Abl inh | PKA-R2B act | PKA-R1A act
CCCCN(C(=O)c1cc2c(s1)CCC2)c1c(N)n(CCCC)c(=O)[nH]c1=O | -4 | 0 | -5 | -9 | -10
CCOc1ccc2ccccc2c1C(=O)N[C@@H]1C(=O)N2[C@@H]1SC(C)(C)[C@@H]2C(=O)O | 78*! | 0 | 0 | -1 | -3
COC(=O)c1cc2c(-c3ccccc3)cc3ccccn3c-2c1C(=O)OC | 61* | -2 | 4 | -6 | 1
COc1cc(NC(=O)CCNC(=O)Cn2cnc3ccccc3c2=O)cc(OC)c1OC | 2 | -1 | 0 | -7 | -7
CC(C)(C)OC(=O)NCCCCCNC(=O)c1[nH]cnc1C(=O)Nc1cc(Br)ccc1F | 64* | 0 | -1 | -4 | -10
C=CCc1cccc(/C=N/NC(=O)CCCNc2ccc(C)cc2)c1O | 49 | 0 | 0 | -5 | -17
COc1cccc(/C=N/NC(=O)NC23CC4CC(CC(C4)C2)C3)c1O | 41 | -1 | 8.1* | · | ·
CCOc1ccc(C(=O)CC(NCc2cccs2)C(=O)O)cc1 (stereo unspecified) | -7 | 0 | 2 | 9 | -1
CCCCCCCCCCCCCC(=O)NO | 78* | -1 | 2 | -1 | -3
COC(=O)c1ccccc1NC(=O)c1cnn2c(C)cc(C)nc12 | 1 | -1 | -4 | 3 | 1
COCc1cc(C)nc(SCC(=O)Oc2ccccc2)c1C#N | 5 | -1 | -1 | -2 | 3
CC(C)(C)OC(=O)NCCCCCNC(=O)c1[nH]cnc1C(=O)Nc1ccc(Cl)cc1 | 66* | 0 | 2 | -3 | -8
CCOc1ccc(S(=O)(=O)NCc2ccc3c(c2)OCO3)cc1C(=O)O | 1 | 0 | 4 | 7 | 1
COc1ccc(N/C=C(\C#N)c2nc3ccccc3n2C)c(OC)c1 | 50* | -1 | 0 | 4 | 1
CCOC(=O)c1c(NC(=O)C(=O)N/N=C/c2ccc(O)c(OC)c2)sc2c1CCCCC2 | 53* | 1 | -3 | -8 | -3
O=C(CNS(=O)(=O)c1ccccc1)NCC(=O)OCc1ccc(Cl)cc1 | 1 | -1 | 1 | 6 | -9
CC(OC(=O)C1CSC2(C)CCC(=O)N12)C(=O)Nc1ccc(F)cc1 (stereo unspecified) | 1 | 0 | -2 | 11 | -6
CCOc1ccc(CCNC(=O)Cc2ccc(NC3=NC4CS(=O)(=O)CC4S3)cc2)cc1OCC (stereo unspecified) | 6 | -1 | 5 | -1 | -4
FC(F)(F)c1ccc(C2[C@H]3CN(Cc4cccnc4)[C@H](c4ccccc4)C34CC2(c2cccnc2)C4)cc1 (stereo partly specified) | 1 | 0 | 5 | -17 | -7
CC(C)(C)c1ccc(C(=O)COC(=O)CN2C(=O)NC3(CCCC3)C2=O)cc1 | 2 | 0 | 4 | 5 | -8
COc1ccc(NC(=O)c2cc3c(=O)n(C)c4ccccc4c3n2C)cc1OC | 50* | -1 | 0 | 1 | 10
CCC(C)NC(=O)c1ccc2nc(-c3ccc(OC)c(OC)c3)c(-c3ccc(OC)c(OC)c3)nc2c1 (stereo unspecified) | 71* | -2 | 1 | -7 | -15
